Laboratory results taken from ChEMBL document CHEMBL1141487, “Alpha,Beta-cyclic-beta-benzamido hydroxamic acids: Novel oxaspiro[4.4]nonane templates for the discovery of potent, selective, orally bioavailable inhibitors of tumor necrosis factor-alpha converting enzyme (TACE)” (Bioorg Med Chem Lett, 2008).

Assays:
[1] = molecular target: Matrix metalloproteinase-9 (Homo sapiens, UniProt P14780); test: Inhibition of MMP9
[2] = Apparent permeability across human Caco-2 cells; format: ADME, cell-based
[3] = Half life in Sprague-Dawley rat at 5 mg/kg, iv; format: ADME, organism-based; design: dose 5 mg/kg, route intravenous; settings: in vivo
In short: (§1)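 Sprague–Dawley rats dosed 5 mg/kg iv and 5 mg/kg orally as n-in-1 cassette. Plasma levels measured by LC/MS/MS.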

Interstitial collagenase = molecular target: T1, Interstitial collagenase (Homo sapiens, UniProt P03956); test: Inhibition of MMP1
T1 sequence (P03956 whole entry): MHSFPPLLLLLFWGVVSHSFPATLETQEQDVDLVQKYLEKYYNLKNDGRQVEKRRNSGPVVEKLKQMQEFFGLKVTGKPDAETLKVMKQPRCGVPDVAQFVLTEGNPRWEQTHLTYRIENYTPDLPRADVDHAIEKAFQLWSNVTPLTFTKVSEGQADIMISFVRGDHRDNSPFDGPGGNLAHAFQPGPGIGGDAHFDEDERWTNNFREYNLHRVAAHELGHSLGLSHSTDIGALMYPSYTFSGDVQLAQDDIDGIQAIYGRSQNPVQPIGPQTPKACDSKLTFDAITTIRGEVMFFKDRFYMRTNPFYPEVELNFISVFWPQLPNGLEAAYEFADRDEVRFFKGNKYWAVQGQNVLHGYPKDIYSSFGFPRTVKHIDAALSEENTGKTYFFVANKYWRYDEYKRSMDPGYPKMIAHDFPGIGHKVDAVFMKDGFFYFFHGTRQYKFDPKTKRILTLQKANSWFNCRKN

[4] = Tmax in Sprague-Dawley rat at 5 mg/kg, po; format: ADME, organism-based; design: dose 5 mg/kg, route oral; settings: in vivo; in short: as §1
[5] = AUC in Sprague-Dawley rat at 5 mg/kg, iv; format: ADME, organism-based; design: dose 5 mg/kg, route intravenous; settings: plasma; in short: as §1
[6] = Clearance in Sprague-Dawley rat at 5 mg/kg, iv; format: ADME, organism-based; design: dose 5 mg/kg, route intravenous; settings: in vivo; in short: as §1
[7] = AUC in Sprague-Dawley rat at 5 mg/kg, po; format: ADME, organism-based; design: dose 5 mg/kg, route oral; settings: plasma; in short: as §1
[8] = Volume of distribution at steady state in Sprague-Dawley rat at 5 mg/kg, iv; format: ADME, organism-based; design: dose 5 mg/kg, route intravenous; settings: in vivo, read-out: Vdss; in short: as §1
[9] = Half life in Sprague-Dawley rat at 5 mg/kg, po; format: ADME, organism-based; design: dose 5 mg/kg, route oral; settings: in vivo; in short: as §1
[10] = molecular target: Disintegrin and metalloproteinase domain-containing protein 17 (Sus scrofa, UniProt O77636)
[11] = molecular target: 72 kDa type IV collagenase (Homo sapiens, UniProt P08253); test: Inhibition of MMP2
Blood = test: Inhibition of LPS-induced TNFalpha production in human whole blood; format: functional, tissue-based
[12] = Bioavailability in Sprague-Dawley rat at 5 mg/kg, po; format: ADME, organism-based; settings: in vivo; in short: as §1
[13] = Oral bioavailability in Beagle dog; format: ADME, organism-based, Canis lupus familiaris; settings: in vivo
Mus musculus = species: Mus musculus; test: Inhibition of LPS-induced TNFalpha production in mouse endotoxemia model after 1 hr; format: functional
In short: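 Mice given lipopolysaccharide together with graded oral gavage doses of inhibitor at t = 0 h. Animals euthanized 1 h post-dose and whole blood taken by cardiac puncture. TNF-α measured in plasma. ED50 calculated from the dose–response.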

Sequence of Disintegrin and metalloproteinase domain-containing protein 17 (O77636 whole entry, the tested form may be a part): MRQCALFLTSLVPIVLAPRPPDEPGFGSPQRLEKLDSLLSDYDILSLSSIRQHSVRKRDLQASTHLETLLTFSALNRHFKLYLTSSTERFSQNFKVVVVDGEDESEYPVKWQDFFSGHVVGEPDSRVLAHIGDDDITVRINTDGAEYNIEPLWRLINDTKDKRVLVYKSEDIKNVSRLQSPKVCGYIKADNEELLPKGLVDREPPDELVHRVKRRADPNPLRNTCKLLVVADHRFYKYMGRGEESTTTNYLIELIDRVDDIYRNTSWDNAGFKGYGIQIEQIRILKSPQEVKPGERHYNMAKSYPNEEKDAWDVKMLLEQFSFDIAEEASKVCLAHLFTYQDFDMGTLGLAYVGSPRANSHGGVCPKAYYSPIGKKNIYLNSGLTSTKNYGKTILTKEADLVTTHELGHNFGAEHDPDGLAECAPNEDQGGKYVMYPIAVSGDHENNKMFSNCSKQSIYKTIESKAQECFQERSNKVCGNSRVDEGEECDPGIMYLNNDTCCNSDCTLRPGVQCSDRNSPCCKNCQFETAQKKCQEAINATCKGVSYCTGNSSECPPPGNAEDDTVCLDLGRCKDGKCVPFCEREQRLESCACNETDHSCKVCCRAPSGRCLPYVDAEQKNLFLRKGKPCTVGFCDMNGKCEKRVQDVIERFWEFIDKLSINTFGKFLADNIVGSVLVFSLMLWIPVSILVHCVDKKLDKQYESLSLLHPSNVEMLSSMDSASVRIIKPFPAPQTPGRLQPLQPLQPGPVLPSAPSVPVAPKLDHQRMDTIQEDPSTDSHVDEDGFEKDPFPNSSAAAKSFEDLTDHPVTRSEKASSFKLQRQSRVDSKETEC
Sequence of Matrix metalloproteinase-9 (P14780 whole entry): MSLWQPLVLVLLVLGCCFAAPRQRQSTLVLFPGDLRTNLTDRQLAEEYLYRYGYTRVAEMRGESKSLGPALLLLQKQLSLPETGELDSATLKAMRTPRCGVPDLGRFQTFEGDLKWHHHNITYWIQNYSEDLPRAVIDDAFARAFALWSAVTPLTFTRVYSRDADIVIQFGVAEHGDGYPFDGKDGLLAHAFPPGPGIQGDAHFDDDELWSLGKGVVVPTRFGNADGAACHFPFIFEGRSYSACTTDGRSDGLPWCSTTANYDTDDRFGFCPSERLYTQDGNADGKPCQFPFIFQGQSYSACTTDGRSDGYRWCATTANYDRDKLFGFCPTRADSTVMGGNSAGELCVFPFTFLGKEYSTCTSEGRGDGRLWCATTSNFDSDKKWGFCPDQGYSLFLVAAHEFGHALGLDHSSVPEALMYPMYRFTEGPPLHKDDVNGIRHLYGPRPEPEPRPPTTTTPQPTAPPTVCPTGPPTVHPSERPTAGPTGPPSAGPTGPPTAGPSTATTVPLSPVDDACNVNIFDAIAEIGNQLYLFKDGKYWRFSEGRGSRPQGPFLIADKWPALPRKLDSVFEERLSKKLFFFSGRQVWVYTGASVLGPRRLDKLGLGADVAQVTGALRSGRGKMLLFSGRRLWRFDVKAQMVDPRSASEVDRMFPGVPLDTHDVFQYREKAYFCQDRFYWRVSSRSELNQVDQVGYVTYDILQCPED
Sequence of 72 kDa type IV collagenase (P08253 whole entry): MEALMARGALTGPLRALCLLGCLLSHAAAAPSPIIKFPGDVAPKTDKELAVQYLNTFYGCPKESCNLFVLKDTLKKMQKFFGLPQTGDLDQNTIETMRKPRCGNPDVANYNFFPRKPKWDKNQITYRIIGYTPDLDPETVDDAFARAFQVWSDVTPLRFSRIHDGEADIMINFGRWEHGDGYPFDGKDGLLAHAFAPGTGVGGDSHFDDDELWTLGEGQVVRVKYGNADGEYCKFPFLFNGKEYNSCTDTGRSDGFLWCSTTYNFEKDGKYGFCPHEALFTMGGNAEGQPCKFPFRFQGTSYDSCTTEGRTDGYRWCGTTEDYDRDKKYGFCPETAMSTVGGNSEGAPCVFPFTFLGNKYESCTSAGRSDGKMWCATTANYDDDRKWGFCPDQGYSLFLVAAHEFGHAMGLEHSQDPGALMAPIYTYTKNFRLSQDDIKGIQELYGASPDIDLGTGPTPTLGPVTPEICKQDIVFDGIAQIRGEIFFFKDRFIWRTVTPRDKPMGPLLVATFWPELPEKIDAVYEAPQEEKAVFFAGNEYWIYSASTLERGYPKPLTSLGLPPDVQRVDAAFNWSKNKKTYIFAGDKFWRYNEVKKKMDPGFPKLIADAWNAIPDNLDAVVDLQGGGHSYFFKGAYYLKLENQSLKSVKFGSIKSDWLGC

| SMILES | Ki [1] | Papp [2] | half-life [3] | Ki (Interstitial collagenase) | Tmax [4] | AUC [5] | clearance [6] | AUC [7] | Vd [8] | half-life [9] | IC50 [10] | Ki [11] | IC50 (Blood) | bioavailability [12] | bioavailability [13] | ED50 (Mus musculus) |
| --- | --- | --- | --- | --- | --- | --- | --- | --- | --- | --- | --- | --- | --- | --- | --- | --- |
| Cc1cc(COc2ccc(C(=O)N[C@@H]3C[C@]4(CCCO4)C[C@@H]3C(=O)NO)cc2)c2ccccc2n1 | 1.25 µM | 1.5 ×10⁻⁶ cm/s | 6.9 h | > 4.95 µM | 0.25 h | 10.9 µM·h | 13.3 mL/min/kg | 3.85 µM·h | 1.4 L/kg | 1.9 h | 0.001 µM | 1.92 µM | 0.143 µM | 35% | – | – |
| Cc1cc(COc2ccc(C(=O)N[C@@H]3C[C@@]4(CCCO4)C[C@@H]3C(=O)NO)cc2)c2ccccc2n1 | 1.45 µM | 5.7 ×10⁻⁶ cm/s | 4.2 h | > 4.95 µM | 0.1 h | 12.6 µM·h | 11.7 mL/min/kg | 3.93 µM·h | 0.3 L/kg | 1.3 h | 0.001 µM | 1.36 µM | 0.108 µM | 31% | 68% | 1 mg/kg |
